Measurements reported in ChEMBL document CHEMBL4020742, “Design and optimization of purine derivatives as in vivo active PDE10A inhibitors” (Bioorg Med Chem, 2017).
pIC50: −log10 of the molar value. The source made the active and inactive calls. No cut-off for these calls is given here.

Key:
[1] = target: T1, cAMP and cAMP-inhibited cGMP 3',5'-cyclic phosphodiesterase 10A (Homo sapiens, UniProt Q9Y233); assay: (§1) Inhibition of recombinant human N-terminal GST-tagged PDE10A1 (2 to 789 residues) expressed in baculovirus infected Sf9 cells at 5 uM using fluorescein-labeled cAMP as substrate preincubated for 15 mins followed by substrate addition measured after 30 mins by IMAP fluorescence polarization assay relative to control
T1 sequence (Q9Y233 whole entry, the tested form may be a part): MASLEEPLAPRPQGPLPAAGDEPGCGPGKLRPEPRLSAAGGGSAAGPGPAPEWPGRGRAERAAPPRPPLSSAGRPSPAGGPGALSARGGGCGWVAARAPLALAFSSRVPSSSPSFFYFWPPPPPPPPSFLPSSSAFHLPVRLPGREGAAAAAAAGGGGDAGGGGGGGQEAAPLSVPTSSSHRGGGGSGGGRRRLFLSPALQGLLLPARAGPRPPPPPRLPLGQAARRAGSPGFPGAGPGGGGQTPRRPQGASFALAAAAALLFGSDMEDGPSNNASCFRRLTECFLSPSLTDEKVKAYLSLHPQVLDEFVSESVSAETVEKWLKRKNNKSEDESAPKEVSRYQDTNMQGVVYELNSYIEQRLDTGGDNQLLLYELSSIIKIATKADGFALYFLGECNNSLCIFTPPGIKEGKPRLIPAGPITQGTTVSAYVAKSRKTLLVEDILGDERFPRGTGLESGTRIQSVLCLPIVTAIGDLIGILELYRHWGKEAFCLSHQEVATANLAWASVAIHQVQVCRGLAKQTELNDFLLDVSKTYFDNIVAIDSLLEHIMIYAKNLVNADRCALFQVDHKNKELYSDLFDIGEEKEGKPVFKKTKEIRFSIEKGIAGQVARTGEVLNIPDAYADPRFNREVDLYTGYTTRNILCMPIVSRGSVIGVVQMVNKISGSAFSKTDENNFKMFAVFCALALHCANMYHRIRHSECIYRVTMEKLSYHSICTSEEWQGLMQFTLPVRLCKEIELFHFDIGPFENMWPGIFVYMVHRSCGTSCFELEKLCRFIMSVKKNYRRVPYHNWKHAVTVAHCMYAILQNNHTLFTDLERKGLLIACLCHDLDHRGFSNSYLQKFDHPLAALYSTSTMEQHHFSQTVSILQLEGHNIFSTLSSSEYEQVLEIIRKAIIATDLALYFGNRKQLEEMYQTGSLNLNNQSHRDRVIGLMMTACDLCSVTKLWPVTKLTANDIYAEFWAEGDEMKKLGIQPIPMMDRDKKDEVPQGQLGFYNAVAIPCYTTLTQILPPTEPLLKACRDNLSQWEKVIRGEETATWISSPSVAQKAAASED
Outline: (§2)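 Recombinant PDE4A1A, PDE2A1 or PDE10A1 was incubated with compound (1% DMSO, duplicate) for 15 min at RT. Fluorescein-cAMP was then added for 30 min at RT, and the reaction was stopped with IMAP binding reagent (1 h, dark). FP was read at Ex485/Em535. Inhibition was set against no-enzyme and DMSO controls. IC50 came from a four-parameter logistic fit; values are the mean of at least two measurements.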

[2] = target: T1, cAMP and cAMP-inhibited cGMP 3',5'-cyclic phosphodiesterase 10A; assay: Inhibition of recombinant human N-terminal GST-tagged PDE10A1 (2 to 789 residues) expressed in baculovirus infected Sf9 cells using fluorescein-labeled cAMP as substrate preincubated for 15 mins followed by substrate addition measured after 30 mins by IMAP fluorescence polarization assay; outline: as §2
[3] = Half life in human liver microsomes at 1 uM preincubated for 5 mins followed by NADPH addition measured up to 30 mins by LC-MS/MS analysis; assay type: ADME, microsome
Outline: (§3)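 Liver microsomes (0.5 mg/mL) plus 1 µM compound were preincubated 5 min at 37 °C in 0.1 M phosphate buffer pH 7.4 containing EDTA and MgCl₂. NADPH started the reaction. Samples at 0, 5, 10 and 30 min were quenched with cold acetonitrile containing tinidazole internal standard and centrifuged. Parent remaining was quantified by LC/MS/MS.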

[4] = Half life in mouse liver microsomes at 1 uM preincubated for 5 mins followed by NADPH addition measured up to 30 mins by LC-MS/MS analysis; assay type: ADME, microsome; outline: as §3
CYP3A4 [5] = target: T2, CYP3A4 (Homo sapiens, UniProt P08684); assay: (§4) Inhibition of CYP3A4 in human microsomes at 10 uM using midazolam as substrate preincubated for 5 mins followed by NADPH addition measured 20 mins relative to control; assay type: ADME; conditions: human microsomes, probe midazolam, read-out: TDI
T2 sequence (P08684 whole entry): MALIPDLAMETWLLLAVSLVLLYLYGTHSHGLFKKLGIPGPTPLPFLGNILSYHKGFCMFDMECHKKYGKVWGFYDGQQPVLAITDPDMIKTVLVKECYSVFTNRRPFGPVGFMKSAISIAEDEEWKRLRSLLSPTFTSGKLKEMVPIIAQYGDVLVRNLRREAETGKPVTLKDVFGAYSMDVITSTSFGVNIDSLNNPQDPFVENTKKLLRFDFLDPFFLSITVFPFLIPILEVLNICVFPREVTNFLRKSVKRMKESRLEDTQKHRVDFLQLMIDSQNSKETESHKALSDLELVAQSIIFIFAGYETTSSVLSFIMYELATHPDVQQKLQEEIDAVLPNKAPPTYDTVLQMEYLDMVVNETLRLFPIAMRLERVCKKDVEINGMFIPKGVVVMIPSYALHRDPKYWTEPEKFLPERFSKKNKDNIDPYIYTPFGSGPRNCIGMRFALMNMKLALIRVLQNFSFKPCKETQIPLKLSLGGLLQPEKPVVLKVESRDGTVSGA
Outline: (§5)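 Pooled human microsomes (0.2 mg/mL) in 100 mM phosphate pH 7.4 with a probe cocktail: midazolam 10 µM, dextromethorphan 10 µM, diclofenac 20 µM, phenacetin 100 µM, mephenytoin 100 µM. Test compound was 10 µM; organic solvent was under 1%. After 5 min preincubation at 37 °C, 1 mmol/L NADPH was added and the reaction ran 20 min, keeping substrate conversion below 20%. Metabolite formation was expressed relative to PBS control.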

Cytochrome P450 3A4 [6] = target: T3, Cytochrome P450 3A4 (Homo sapiens, UniProt P08684); assay: (§6) Time-dependent inhibition of CYP3A4 in human microsomes at 10 uM using midazolam as substrate preincubated for 5 mins followed by NADPH addition measured 20 mins relative to control; assay type: ADME; conditions: microsomes, 20 min, 10 µM
T3 sequence (P08684 whole entry): as above

CYP2D6 [7] = target: T4, CYP2D6 (Homo sapiens, UniProt P10635); assay: (§7) Inhibition of CYP2D6 in human microsomes at 10 uM using dextromethorphan as substrate preincubated for 5 mins followed by NADPH addition measured 20 mins relative to control; assay type: ADME; conditions: human microsomes, probe dextromethorphan, read-out: TDI; outline: as §5
T4 sequence (P10635 whole entry): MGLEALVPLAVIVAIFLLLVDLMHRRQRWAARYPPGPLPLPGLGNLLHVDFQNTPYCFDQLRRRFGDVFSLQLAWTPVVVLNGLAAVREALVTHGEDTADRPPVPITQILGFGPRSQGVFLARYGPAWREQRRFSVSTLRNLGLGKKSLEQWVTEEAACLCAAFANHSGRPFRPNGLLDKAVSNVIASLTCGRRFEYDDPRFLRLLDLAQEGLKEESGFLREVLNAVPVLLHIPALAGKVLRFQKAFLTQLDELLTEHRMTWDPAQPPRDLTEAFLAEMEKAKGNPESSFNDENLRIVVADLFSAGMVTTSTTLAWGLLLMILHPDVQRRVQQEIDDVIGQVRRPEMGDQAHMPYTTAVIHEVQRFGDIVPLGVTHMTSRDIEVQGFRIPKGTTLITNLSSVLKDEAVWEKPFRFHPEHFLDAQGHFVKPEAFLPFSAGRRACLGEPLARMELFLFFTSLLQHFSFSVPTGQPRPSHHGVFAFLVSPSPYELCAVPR

CYP2D6 [8] = target: T4, CYP2D6; assay: (§8) […] of CYP2D6 in human microsomes at 10 uM using dextromethorphan as substrate preincubated for 5 mins followed by NADPH addition measured 20 mins relative to control; assay type: ADME; conditions: human microsomes, probe dextromethorphan, read-out: TDI
CYP2C9 [9] = target: T5, CYP2C9 (Homo sapiens, UniProt P11712); assay: (§9) Inhibition of CYP2C9 in human microsomes at 10 uM using diclofenac as substrate preincubated for 5 mins followed by NADPH addition measured 20 mins relative to control; assay type: ADME; conditions: human microsomes, probe diclofenac, read-out: TDI; outline: as §5
T5 sequence (P11712 whole entry): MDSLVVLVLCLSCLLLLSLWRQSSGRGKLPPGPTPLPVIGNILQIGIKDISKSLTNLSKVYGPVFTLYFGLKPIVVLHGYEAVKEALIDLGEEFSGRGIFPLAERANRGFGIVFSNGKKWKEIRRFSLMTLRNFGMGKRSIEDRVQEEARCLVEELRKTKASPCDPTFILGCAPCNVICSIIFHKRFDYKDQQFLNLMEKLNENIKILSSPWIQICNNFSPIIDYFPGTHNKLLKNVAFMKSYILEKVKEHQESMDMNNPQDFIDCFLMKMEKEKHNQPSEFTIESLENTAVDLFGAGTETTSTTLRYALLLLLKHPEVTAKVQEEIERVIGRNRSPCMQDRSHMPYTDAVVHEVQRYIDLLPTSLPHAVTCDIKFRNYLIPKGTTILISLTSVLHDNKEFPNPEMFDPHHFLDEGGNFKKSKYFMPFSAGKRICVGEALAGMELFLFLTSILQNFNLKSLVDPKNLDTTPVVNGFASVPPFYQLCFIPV

CYP2C9 [10] = target: T5, CYP2C9; assay: (§10) […] of CYP2C9 in human microsomes at 10 uM using diclofenac as substrate preincubated for 5 mins followed by NADPH addition measured 20 mins relative to control; assay type: ADME; conditions: human microsomes, probe diclofenac, read-out: TDI
CYP1A2 [11] = target: T6, CYP1A2 (Homo sapiens, UniProt P05177); assay: Inhibition of CYP1A2 in human microsomes at 10 uM using phenacetin as substrate preincubated for 5 mins followed by NADPH addition measured 20 mins relative to control; assay type: ADME; conditions: probe phenacetin, read-out: TDI; outline: as §5
T6 sequence (P05177 whole entry): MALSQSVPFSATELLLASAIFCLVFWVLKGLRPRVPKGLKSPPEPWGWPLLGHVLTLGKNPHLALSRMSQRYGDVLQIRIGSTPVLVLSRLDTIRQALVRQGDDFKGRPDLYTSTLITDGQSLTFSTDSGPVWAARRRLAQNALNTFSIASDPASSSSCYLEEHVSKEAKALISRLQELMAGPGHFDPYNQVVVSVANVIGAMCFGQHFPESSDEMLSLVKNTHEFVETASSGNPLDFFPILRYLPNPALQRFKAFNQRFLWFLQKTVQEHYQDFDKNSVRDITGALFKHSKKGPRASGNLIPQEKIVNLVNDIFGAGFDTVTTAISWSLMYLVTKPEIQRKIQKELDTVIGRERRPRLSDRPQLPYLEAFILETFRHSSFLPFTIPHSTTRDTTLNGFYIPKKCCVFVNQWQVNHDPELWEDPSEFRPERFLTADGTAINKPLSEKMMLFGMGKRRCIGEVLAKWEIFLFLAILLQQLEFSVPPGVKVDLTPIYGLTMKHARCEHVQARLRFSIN

Cytochrome P450 1A2 = target: T7, Cytochrome P450 1A2 (Homo sapiens, UniProt P05177); assay: (§11) Time-dependent inhibition of CYP1A2 in human microsomes at 10 uM using phenacetin as substrate preincubated for 5 mins followed by NADPH addition measured 20 mins relative to control; assay type: ADME; conditions: microsomes, 20 min, 10 µM
T7 sequence (P05177 whole entry): T6 sequence (P05177 whole entry)

CYP2C19 [12] = target: T8, CYP2C19 (Homo sapiens, UniProt P33261); assay: (§12) Inhibition of CYP2C19 in human microsomes at 10 uM using mephenytoin as substrate preincubated for 5 mins followed by NADPH addition measured 20 mins relative to control; assay type: ADME; conditions: human microsomes, probe mephenytoin, read-out: TDI; outline: as §5
T8 sequence (P33261 whole entry): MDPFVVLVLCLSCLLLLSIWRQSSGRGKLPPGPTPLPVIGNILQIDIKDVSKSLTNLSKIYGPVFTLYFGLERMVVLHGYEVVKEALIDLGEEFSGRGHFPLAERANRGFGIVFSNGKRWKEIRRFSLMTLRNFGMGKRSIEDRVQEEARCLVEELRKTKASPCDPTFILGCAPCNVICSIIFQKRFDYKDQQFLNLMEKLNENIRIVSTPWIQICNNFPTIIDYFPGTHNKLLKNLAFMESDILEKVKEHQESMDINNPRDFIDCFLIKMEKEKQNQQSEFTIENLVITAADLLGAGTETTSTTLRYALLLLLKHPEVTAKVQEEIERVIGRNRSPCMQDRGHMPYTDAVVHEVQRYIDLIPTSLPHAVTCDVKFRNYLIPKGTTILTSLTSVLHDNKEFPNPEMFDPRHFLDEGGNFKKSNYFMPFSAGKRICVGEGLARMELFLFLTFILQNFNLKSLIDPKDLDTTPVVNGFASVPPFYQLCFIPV

CYP2C19 [13] = target: T8, CYP2C19; assay: (§13) […] of CYP2C19 in human microsomes at 10 uM using mephenytoin as substrate preincubated for 5 mins followed by NADPH addition measured 20 mins relative to control; assay type: ADME; conditions: human microsomes, probe mephenytoin, read-out: TDI
CYP3A4 [14] = target: T2, CYP3A4; assay: as §6; assay type: ADME; conditions: human microsomes, probe midazolam, read-out: TDI
Cytochrome P450 2D6 [15] = target: T9, Cytochrome P450 2D6 (Homo sapiens, UniProt P10635); assay: as §7; assay type: ADME; conditions: microsomes, 20 min, 10 µM; outline: as §5
T9 sequence (P10635 whole entry): as the sequence (P10635 whole entry) above

Cytochrome P450 2C9 [16] = target: T10, Cytochrome P450 2C9 (Homo sapiens, UniProt P11712); assay: as §9; assay type: ADME; conditions: microsomes, 20 min, 10 µM; outline: as §5
T10 sequence (P11712 whole entry): as the sequence (P11712 whole entry) above

Cytochrome P450 2C9 [17] = target: T10, Cytochrome P450 2C9; assay: as §10; assay type: ADME; conditions: microsomes, 20 min, 10 µM
CYP1A2 [18] = target: T6, CYP1A2; assay: as §11; assay type: ADME; conditions: human microsomes, probe phenacetin, read-out: TDI
Cytochrome P450 2C19 [19] = target: T11, Cytochrome P450 2C19 (Homo sapiens, UniProt P33261); assay: as §12; assay type: ADME; conditions: microsomes, 20 min, 10 µM; outline: as §5
T11 sequence (P33261 whole entry): as the sequence (P33261 whole entry) above

PDE2A1 = PDE2A1 (Homo sapiens, UniProt O00408); assay: as §1, with “N-terminal FLAG-tagged PDE2A1” for “N-terminal GST-tagged PDE10A1”, “to 941” for “to 789”, “at 1” for “at 5”; conditions: probe fluorescein-labeled cAMP; outline: as §2
PDE2A1, sequence (O00408 whole entry): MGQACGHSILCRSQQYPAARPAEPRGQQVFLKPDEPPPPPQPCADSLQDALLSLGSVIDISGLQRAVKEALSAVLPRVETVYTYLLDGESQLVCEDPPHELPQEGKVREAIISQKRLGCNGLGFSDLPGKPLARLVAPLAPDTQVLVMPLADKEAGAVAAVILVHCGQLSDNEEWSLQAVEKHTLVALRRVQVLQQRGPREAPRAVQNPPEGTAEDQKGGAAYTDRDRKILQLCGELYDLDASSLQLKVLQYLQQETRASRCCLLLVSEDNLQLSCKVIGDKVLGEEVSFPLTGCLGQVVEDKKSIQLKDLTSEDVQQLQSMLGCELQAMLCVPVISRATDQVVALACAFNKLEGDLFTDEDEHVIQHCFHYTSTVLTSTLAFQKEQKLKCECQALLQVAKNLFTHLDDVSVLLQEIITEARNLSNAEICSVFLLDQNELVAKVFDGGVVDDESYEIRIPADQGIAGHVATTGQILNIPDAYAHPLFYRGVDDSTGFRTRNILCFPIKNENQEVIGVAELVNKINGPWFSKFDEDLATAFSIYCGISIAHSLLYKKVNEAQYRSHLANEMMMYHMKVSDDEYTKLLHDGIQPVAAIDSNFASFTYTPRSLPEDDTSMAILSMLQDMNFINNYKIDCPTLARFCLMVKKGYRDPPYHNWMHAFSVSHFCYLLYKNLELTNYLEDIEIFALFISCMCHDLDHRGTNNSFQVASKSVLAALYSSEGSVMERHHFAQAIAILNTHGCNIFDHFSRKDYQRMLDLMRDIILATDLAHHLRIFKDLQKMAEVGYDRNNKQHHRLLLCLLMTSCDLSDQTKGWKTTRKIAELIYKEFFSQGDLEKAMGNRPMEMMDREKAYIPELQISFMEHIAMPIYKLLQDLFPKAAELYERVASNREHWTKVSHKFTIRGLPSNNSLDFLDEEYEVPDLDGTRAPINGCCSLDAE

Rattus norvegicus [20] = assay: Antipsychotic activity in Sprague-Dawley rat assessed as inhibition of PCP-induced hyperlocomotion at 10 mg/kg, po pretreated for 30 mins followed by PCP addition measured after 5 mins for 1.5 hrs by open field test; assay type: functional, organism-based
Outline: (§14)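 Male SD rats (200-250 g), acclimated at least 1 week. Drug was given p.o. in sterile saline with 0.5% Tween 80 and 0.2% CMC-sodium, 30 min before PCP 5 mg/kg i.p. Rats were placed in a 40×40×45 cm open-field arena 5 min after PCP and video-tracked for 90 min. Read-out was total distance travelled, reported as mean ± SEM.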

Rattus norvegicus [21] = assay: Antipsychotic activity in Sprague-Dawley rat assessed as inhibition of PCP-induced hyperlocomotion at 50 mg/kg, po pretreated for 30 mins followed by PCP addition measured after 5 mins for 1.5 hrs by open field test; assay type: functional, organism-based; outline: as §14
Rattus norvegicus [22] = assay: Antipsychotic activity in Sprague-Dawley rat assessed as inhibition of PCP-induced prepulse inhibition deficit at 10 mg/kg, po pretreated for 30 mins followed by PCP addition measured after 5 mins to 10 mins; assay type: functional, organism-based
Outline: (§15)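 Male SD rats (200-250 g) were dosed p.o. in saline with 0.5% Tween 80 and 0.2% CMC-sodium, 30 min before PCP 5 mg/kg i.p. Acoustic startle PPI was tested in startle chambers 5-10 min after PCP. Startle magnitude was the mean of pulse-alone trials. n = 11-16 per group; mean ± SEM; ANOVA with post hoc tests.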

Rattus norvegicus [23] = assay: Antipsychotic activity in Sprague-Dawley rat assessed as inhibition of PCP-induced prepulse inhibition deficit at 50 mg/kg, po pretreated for 30 mins followed by PCP addition measured after 5 mins to 10 mins; assay type: functional, organism-based; outline: as §15
Cytochrome P450 2D6 [24] = target: T9, Cytochrome P450 2D6; assay: as §8; assay type: ADME; conditions: microsomes, 20 min, 10 µM
Cytochrome P450 2C19 [25] = target: T11, Cytochrome P450 2C19; assay: as §13; assay type: ADME; conditions: microsomes, 20 min, 10 µM
Cytochrome P450 3A4 [26] = target: T3, Cytochrome P450 3A4; assay: as §4; assay type: ADME; conditions: microsomes, 20 min, 10 µM; outline: as §5

Compound	inhibition [1]	pIC50 [2]	half-life at 1 µM [3]	half-life at 1 µM [4]	inhibition at 20 min, 10 µM (CYP3A4 [5])	TDI (Cytochrome P450 3A4 [6])	inhibition at 20 min, 10 µM (CYP2D6 [7])	inhibition at 20 min, 10 µM (CYP2D6 [8])	inhibition at 20 min, 10 µM (CYP2C9 [9])	inhibition at 20 min, 10 µM (CYP2C9 [10])	inhibition at 20 min, 10 µM (CYP1A2 [11])	TDI (Cytochrome P450 1A2)	inhibition at 20 min, 10 µM (CYP2C19 [12])	inhibition at 20 min, 10 µM (CYP2C19 [13])	inhibition at 20 min, 10 µM (CYP3A4 [14])	TDI (Cytochrome P450 2C9 [17])	inhibition at 20 min, 10 µM (CYP1A2 [18])	inhibition at 0.5 h, 1 µM (PDE2A1)	TDI (Cytochrome P450 2D6 [24])	TDI (Cytochrome P450 2C19 [25])	further results
Cc1nc2c(N3CCOCC3)ncnc2n1Cc1ccc(-c2cnn(C)c2)cc1	96%	7.17	231 min	99 min	40%	Not Active	7%	20%	10%	40%	21%	Not Active	22%	80%	–	–	–	–	–	–	–
COc1ccc(-c2ccc(CNc3c(C)nc4c(N5CCOCC5)nccn34)cc2)cc1OC	92%	6.34	18.2 min	12.8 min	42%	Not Active	24%	–	41%	–	29%	Not Active	–	–	–	Not Active	–	5%	Not Active	Not Active	TDI (Cytochrome P450 2C19 [19]): Not Active

The next lines start with results.

inhibition [1]	pIC50 [2]	half-life at 1 µM [3]	half-life at 1 µM [4]	inhibition at 20 min, 10 µM (CYP3A4 [5])	TDI (Cytochrome P450 3A4 [6])	inhibition at 20 min, 10 µM (CYP2D6 [7])	inhibition at 20 min, 10 µM (CYP2D6 [8])	inhibition at 20 min, 10 µM (CYP2C9 [9])	inhibition at 20 min, 10 µM (CYP2C9 [10])	inhibition at 20 min, 10 µM (CYP1A2 [11])	TDI (Cytochrome P450 1A2)	inhibition at 20 min, 10 µM (CYP2C19 [12])	inhibition at 20 min, 10 µM (CYP2C19 [13])	inhibition at 20 min, 10 µM (CYP3A4 [14])	TDI (Cytochrome P450 2C9 [17])	inhibition at 20 min, 10 µM (CYP1A2 [18])	inhibition at 0.5 h, 1 µM (PDE2A1)	TDI (Cytochrome P450 2D6 [24])	TDI (Cytochrome P450 2C19 [25])	Compound	further results
97%	7.12	49.5 min	69.3 min	22%	–	–	30%	–	–	12%	–	–	90%	20%	Not Active	10%	4%	–	–	Cc1nc2c(N3CCOCC3)ncnc2n1Cc1ccc(-c2cncnc2)cc1	TDI (Cytochrome P450 2D6 [15]): Not Active; TDI (Cytochrome P450 2C9 [16]): Not Active; TDI (Cytochrome P450 2C19 [19]): Not Active; inhibition (Rattus norvegicus [20]): Active; inhibition (Rattus norvegicus [21]): inactive; inhibition (Rattus norvegicus [22]): Active; inhibition (Rattus norvegicus [23]): inactive
98%	7.42	43.3 min	17.8 min	9%	–	22%	–	52%	10%	15%	Not Active	65%	–	50%	–	–	29%	Not Active	Not Active	Cc1nc2c(N3CCOCC3)ncnc2n1Cc1ccc(-c2ccccc2Cl)cc1	inhibition (Rattus norvegicus [20]): Active; inhibition (Rattus norvegicus [21]): inactive; inhibition (Rattus norvegicus [22]): inactive; inhibition (Rattus norvegicus [23]): inactive
98%	7.25	18.2 min	23.9 min	12%	Not Active	6%	60%	18%	10%	34%	–	21%	70%	–	–	30%	–	–	–	Cc1cc(-c2ccc(Cn3c(C)nc4c(N5CCOCC5)ncnc43)cc2)ccn1	–
97%	7.12	22.4 min	49.5 min	–	Not Active	6%	–	30%	–	12%	–	44%	–	–	Not Active	20%	–	Not Active	Not Active	Cc1ccc(-c2ccc(Cn3cnc4c(N5CCOCC5)ncnc43)cc2)cc1	TDI (Cytochrome P450 3A4 [26]): Not Active
